ChEMBL document CHEMBL3232922, “Discovery and SAR of 6-alkyl-2,4-diaminopyrimidines as histamine H₄ receptor antagonists” (J Med Chem, 2014)
pEC50, pKi: −log10 of the molar value. The source made the active and inactive calls. The rule behind the calls is not given here.

Assays:
[1] = AUC in Balb/c mouse at 5 mg/kg, po; format: ADME, organism-based; parameters: dose 5 mg/kg, route oral; settings: plasma
[2] = AUC in Sprague-Dawley rat at 2 mg/kg, iv; format: ADME, organism-based; parameters: dose 2 mg/kg, route intravenous; settings: plasma
[3] = AUC in Sprague-Dawley rat at 50 mg/kg, po; format: ADME, organism-based; parameters: dose 50 mg/kg, route oral; settings: plasma
[4] = AUC in Sprague-Dawley rat at 200 mg/kg, po; format: ADME, organism-based; parameters: dose 200 mg/kg, route oral; settings: plasma
[5] = AUC in beagle dog at 2 mg/kg, iv; format: ADME, organism-based, Canis lupus familiaris, Plasma; parameters: dose 2 mg/kg, route intravenous; settings: beagle, plasma
[6] = Volume of distribution at steady state in Sprague-Dawley rat at 2 mg/kg, iv; format: ADME, organism-based; parameters: dose 2 mg/kg, route intravenous; settings: Sprague-Dawley, in vivo, read-out: Vdss
[7] = Volume of distribution at steady state in beagle dog at 2 mg/kg, iv; format: ADME, organism-based, Canis lupus familiaris; parameters: dose 2 mg/kg, route intravenous; settings: in vivo, read-out: Vdss
[8] = Half life in Balb/c mouse at 20 mg/kg, po; format: ADME, organism-based; parameters: dose 20 mg/kg, route oral; settings: in vivo
[9] = Half life in Sprague-Dawley rat at 2 mg/kg, iv; format: ADME, organism-based; parameters: dose 2 mg/kg, route intravenous; settings: Sprague-Dawley, in vivo
[10] = Half life in Sprague-Dawley rat at 50 mg/kg, po; format: ADME, organism-based; parameters: dose 50 mg/kg, route oral; settings: in vivo
[11] = Half life in beagle dog at 2 mg/kg, iv; format: ADME, organism-based, Canis lupus familiaris; parameters: dose 2 mg/kg, route intravenous; settings: in vivo
[12] = Half life in beagle dog at 10 mg/kg, po; format: ADME, organism-based, Canis lupus familiaris; parameters: dose 10 mg/kg, route oral; settings: in vivo
[13] = Oral bioavailability in Balb/c mouse at 5 mg/kg; format: ADME, organism-based; settings: in vivo
[14] = Oral bioavailability in Sprague-Dawley rat at 10 mg/kg; format: ADME, organism-based; settings: in vivo
[15] = Oral bioavailability in Sprague-Dawley rat at 200 mg/kg; format: ADME, organism-based; settings: in vivo
[16] = Oral bioavailability in Sprague-Dawley rat at 500 mg/kg; format: ADME, organism-based; settings: in vivo
[17] = Oral bioavailability in beagle dog at 10 mg/kg; format: ADME, organism-based, Canis lupus familiaris; settings: in vivo
[18] = Tmax in mouse liver at 5 mg/kg, po administered as single dose by LC-MS/MS analysis; format: ADME, organism-based; parameters: dose 5 mg/kg, route oral
Procedure, shortened: (§1)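 Mice received one oral dose of 5 mg/kg. Brain, liver and kidneys were surgically removed from three mice per time point for up to 96 h after dosing. Tissue drug levels were measured by LC–MS/MS with a lower limit of quantitation of 1 ng/g. Tmax and t1/2 are reported as means.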

[19] = Half life in mouse brain at 5 mg/kg, po administered as single dose by LC-MS/MS analysis; format: ADME, organism-based; parameters: dose 5 mg/kg, route oral; procedure, shortened: as §1
[20] = Half life in mouse liver at 5 mg/kg, po administered as single dose by LC-MS/MS analysis; format: ADME, organism-based; parameters: dose 5 mg/kg, route oral; procedure, shortened: as §1
[21] = Ratio of drug level in kidney to plasma in mouse at 5 mg/kg, po administered as single dose […] by LC-MS/MS analysis; format: ADME, organism-based; parameters: dose 5 mg/kg, route oral
Mus musculus [22] = experiment: Antiinflammatory activity against po dosed collagen-induced arthritis mouse model assessed as inhibition of clinical score; format: functional, organism-based
Procedure, shortened: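 Mouse collagen-induced arthritis model. Compound was given orally in 20% hydroxypropyl-β-cyclodextran, with eight mice per group.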

[23] = Toxicity in rabbit purkinje fibers; format: tissue-based, Oryctolagus cuniculus, Purkinje fiber; settings: ex_vivo
Histamine H4 receptor [24] = target: Histamine H4 receptor (Homo sapiens, UniProt Q9H3N8); experiment: Agonist activity at human H4 receptor
Histamine H4 receptor [25] = target: T1, Histamine H4 receptor (Mus musculus, UniProt Q91ZY2); experiment: Displacement of [3H]histamine from mouse histamine H4 receptor expressed in SK-N-MC cells after 45 mins by competition binding analysis; format: cell-based
T1 sequence (Q91ZY2 whole entry): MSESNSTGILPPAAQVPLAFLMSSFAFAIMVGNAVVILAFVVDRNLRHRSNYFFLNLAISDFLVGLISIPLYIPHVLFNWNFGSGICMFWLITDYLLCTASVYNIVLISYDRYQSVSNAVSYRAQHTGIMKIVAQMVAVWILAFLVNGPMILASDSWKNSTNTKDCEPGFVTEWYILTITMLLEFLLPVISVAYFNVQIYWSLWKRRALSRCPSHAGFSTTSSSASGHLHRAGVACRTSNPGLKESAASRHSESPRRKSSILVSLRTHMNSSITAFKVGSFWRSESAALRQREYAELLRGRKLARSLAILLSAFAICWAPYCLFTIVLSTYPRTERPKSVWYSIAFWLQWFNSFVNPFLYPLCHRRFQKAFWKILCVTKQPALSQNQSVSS
Procedure, shortened: (§2)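 Transfected cells expressing the H4 receptor, competition against [3H]histamine. Ki is the geometric mean of at least three independent determinations (each in triplicate), calculated by the Cheng–Prusoff equation.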

Histamine H4 receptor [26] = target: T1, Histamine H4 receptor; experiment: Antagonist activity at mouse histamine H4 receptor expressed in SK-N-MC cells assessed as reduction of histamine-induced inhibition of cAMP-mediated beta-galactosidase reporter gene activity treated 10 mins prior to histamine challenge by microplate reader analysis; format: functional, cell-based; settings: read-out: pA2 (converted)
Histamine H3 receptor = Histamine H3 receptor (Homo sapiens, UniProt Q9Y5N1); experiment: Displacement of [3H]N-alpha-methylhistamine from human recombinant histamine H3 receptor expressed in SK-N-MC cells after 45 mins by competition binding analysis; format: cell-based
[27] = Half life in human microsomes; format: ADME, Microsome
[28] = Half life in rat microsomes; format: ADME, Microsome
[29] = target: Voltage-gated inwardly rectifying potassium channel KCNH2 (Homo sapiens, UniProt Q12809); experiment: Inhibition of human ERG channel transfected in HEK293 cells assessed as reduction in delayed rectifier current by patch clamp assay; format: cell-based
Procedure, shortened: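 The delayed rectifier current (IKr) was recorded in hERG-transfected HEK293 cells with the compound at 3 μM.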

[30] = Fraction unbound in human plasma; format: ADME, cell-free
[31] = Fraction unbound in rat plasma; format: ADME, cell-free
[32] = Half life in rat at 2 mg/kg, iv; format: ADME, organism-based; parameters: dose 2 mg/kg, route intravenous; settings: in vivo
[33] = AUC in rat at 2 mg/kg, iv; format: ADME, organism-based; parameters: dose 2 mg/kg, route intravenous; settings: plasma
[34] = Clearance in rat at 2 mg/kg, iv; format: ADME, organism-based; parameters: dose 2 mg/kg, route intravenous; settings: in vivo
[35] = Volume of distribution at steady state in rat at 2 mg/kg, iv; format: ADME, organism-based; parameters: dose 2 mg/kg, route intravenous; settings: in vivo, read-out: Vdss
Mus musculus [36] = experiment: Antiinflammatory activity in po dosed Balb/c mouse assessed as inhibition of LPS-induced TNF-alpha release at plasma concentration of 5.7 nM administered 30 mins prior to LPS challenge measured after 2 hrs by ELISA; format: functional, organism-based
[37] = Binding affinity to monkey histamine H4 receptor; parameters: species or system Macaca mulatta
Histamine H4 receptor [38] = target: Histamine H4 receptor (Rattus norvegicus, UniProt Q91ZY1); experiment: Displacement of [3H]histamine from rat histamine H4 receptor expressed in SK-N-MC cells after 45 mins by competition binding analysis; format: cell-based; procedure, shortened: as §2
[39] = Binding affinity to dog histamine H4 receptor; parameters: species or system Canis lupus familiaris
Salmonella typhimurium = experiment: Genotoxicity in Salmonella typhimurium by Ames test; format: toxicity, organism-based; settings: salmonella enterica subsp. enterica serovar typhimurium
Cytochrome P450 3A4 = Cytochrome P450 3A4 (Homo sapiens, UniProt P08684); experiment: Inhibition of CYP3A4 (unknown origin) at 50 to 100 uM; format: ADME
[40] = Half life in human liver microsomes; format: ADME
[41] = Tmax in Balb/c mouse at 5 mg/kg, po; format: ADME, organism-based; parameters: dose 5 mg/kg, route oral; settings: in vivo
[42] = Tmax in Balb/c mouse at 20 mg/kg, po; format: ADME, organism-based; parameters: dose 20 mg/kg, route oral; settings: in vivo
[43] = Cmax in Balb/c mouse at 20 mg/kg, po; format: ADME, organism-based; parameters: dose 20 mg/kg, route oral; settings: in vivo
[44] = Cmax in Sprague-Dawley rat at 50 mg/kg, po; format: ADME, organism-based; parameters: dose 50 mg/kg, route oral; settings: in vivo
[45] = Cmax in Sprague-Dawley rat at 500 mg/kg, po; format: ADME, organism-based; parameters: dose 500 mg/kg, route oral; settings: in vivo
[46] = AUC in Balb/c mouse at 2 mg/kg, iv; format: ADME, organism-based; parameters: dose 2 mg/kg, route intravenous; settings: plasma

Chain of Voltage-gated inwardly rectifying potassium channel KCNH2 (Q12809 whole entry): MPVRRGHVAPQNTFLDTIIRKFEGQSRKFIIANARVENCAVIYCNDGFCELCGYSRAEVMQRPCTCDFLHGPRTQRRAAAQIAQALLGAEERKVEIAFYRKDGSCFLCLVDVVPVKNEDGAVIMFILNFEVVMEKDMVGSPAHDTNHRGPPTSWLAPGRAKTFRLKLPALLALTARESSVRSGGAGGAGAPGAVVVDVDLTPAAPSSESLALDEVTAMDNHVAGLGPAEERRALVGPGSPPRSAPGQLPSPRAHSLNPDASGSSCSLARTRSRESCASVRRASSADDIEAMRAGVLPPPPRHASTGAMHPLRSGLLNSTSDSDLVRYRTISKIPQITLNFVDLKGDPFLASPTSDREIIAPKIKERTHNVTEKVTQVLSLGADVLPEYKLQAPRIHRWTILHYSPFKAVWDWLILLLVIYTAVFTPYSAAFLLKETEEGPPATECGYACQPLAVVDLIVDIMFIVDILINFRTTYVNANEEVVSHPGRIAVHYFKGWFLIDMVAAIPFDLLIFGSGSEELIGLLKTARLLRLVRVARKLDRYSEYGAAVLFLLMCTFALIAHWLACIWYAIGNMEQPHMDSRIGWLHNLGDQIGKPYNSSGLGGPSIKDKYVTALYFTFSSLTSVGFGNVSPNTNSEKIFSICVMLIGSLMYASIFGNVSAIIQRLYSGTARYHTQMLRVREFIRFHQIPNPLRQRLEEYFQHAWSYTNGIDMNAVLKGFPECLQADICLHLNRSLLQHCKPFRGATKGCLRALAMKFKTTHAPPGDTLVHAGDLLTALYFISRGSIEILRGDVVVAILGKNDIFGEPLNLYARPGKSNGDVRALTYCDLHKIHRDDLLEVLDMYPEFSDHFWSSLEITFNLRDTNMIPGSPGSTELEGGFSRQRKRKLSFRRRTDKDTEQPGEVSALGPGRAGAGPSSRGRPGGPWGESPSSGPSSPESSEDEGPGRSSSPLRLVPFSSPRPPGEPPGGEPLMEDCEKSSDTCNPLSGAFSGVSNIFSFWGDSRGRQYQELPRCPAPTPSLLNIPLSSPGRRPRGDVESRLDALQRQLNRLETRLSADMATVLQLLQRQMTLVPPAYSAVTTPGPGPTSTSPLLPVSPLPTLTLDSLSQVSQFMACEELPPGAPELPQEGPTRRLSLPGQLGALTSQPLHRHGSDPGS
Chain of Histamine H3 receptor (Q9Y5N1 whole entry): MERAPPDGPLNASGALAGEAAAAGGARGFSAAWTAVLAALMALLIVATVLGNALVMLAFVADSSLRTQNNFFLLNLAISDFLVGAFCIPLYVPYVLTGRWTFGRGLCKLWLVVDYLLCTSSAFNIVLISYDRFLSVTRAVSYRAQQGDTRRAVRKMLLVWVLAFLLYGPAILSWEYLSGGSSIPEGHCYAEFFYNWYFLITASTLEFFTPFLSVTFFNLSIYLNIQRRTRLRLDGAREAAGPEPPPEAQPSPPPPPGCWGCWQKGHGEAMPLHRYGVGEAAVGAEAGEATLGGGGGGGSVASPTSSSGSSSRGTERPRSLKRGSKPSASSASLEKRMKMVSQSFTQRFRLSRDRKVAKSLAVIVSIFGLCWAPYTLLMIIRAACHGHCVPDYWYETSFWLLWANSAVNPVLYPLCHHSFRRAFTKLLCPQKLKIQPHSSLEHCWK
Chain of Cytochrome P450 3A4 (P08684 whole entry): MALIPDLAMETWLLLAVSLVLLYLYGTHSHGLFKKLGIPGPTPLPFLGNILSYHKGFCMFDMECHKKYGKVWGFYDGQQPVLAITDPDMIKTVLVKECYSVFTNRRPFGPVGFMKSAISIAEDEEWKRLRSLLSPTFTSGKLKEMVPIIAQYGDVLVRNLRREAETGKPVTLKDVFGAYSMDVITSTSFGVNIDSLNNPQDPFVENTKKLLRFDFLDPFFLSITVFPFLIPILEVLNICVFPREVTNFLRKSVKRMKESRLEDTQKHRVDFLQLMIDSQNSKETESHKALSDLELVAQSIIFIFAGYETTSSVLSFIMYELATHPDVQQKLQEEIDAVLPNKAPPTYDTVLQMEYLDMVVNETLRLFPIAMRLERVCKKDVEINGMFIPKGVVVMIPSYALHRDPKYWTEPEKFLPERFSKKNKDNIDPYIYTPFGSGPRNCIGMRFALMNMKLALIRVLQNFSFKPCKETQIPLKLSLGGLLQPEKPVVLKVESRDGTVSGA
Chain of Histamine H4 receptor (Rattus norvegicus, UniProt Q91ZY1) (Q91ZY1 whole entry): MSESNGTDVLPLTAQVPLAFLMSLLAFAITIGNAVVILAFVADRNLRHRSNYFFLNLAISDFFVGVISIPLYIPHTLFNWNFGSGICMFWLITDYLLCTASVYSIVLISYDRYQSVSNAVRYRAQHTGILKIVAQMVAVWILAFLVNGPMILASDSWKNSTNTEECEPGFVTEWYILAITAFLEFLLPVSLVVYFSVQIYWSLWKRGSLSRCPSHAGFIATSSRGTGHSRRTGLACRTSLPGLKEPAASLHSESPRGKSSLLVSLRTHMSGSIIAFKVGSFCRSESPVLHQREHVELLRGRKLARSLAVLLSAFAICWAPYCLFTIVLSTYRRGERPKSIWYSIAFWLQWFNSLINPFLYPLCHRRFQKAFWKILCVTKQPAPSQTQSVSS

AUC [1]: 9.69 µM·h | AUC [2]: 1.4 µM·h | AUC [3]: 13.4 µM·h | AUC [4]: 71.2 µM·h | AUC [5]: 6.7 µM·h | Vd [6]: 19.9 L/kg | Vd [7]: 19.9 L/kg | half-life [8]: 4.7 h | half-life [9]: 2.1 h | half-life [10]: 5.45 h | half-life [11]: 10.2 h | half-life [12]: 11.2 h | bioavailability [13]: 84% | bioavailability [14]: 35% | bioavailability [15]: 51% | bioavailability [16]: 53% | bioavailability [17]: 95% | Tmax [18]: 2 h | half-life [19]: 42.5 h | half-life [20]: 22.3 h | Kp [21]: 23.2 | pEC50 (Histamine H4 receptor [24]): < 5.00 | pKi (Histamine H4 receptor [25]): 8.28 | Kb (Histamine H4 receptor [26]): 0.00501 µM | pKi (Histamine H3 receptor): 5.98 | half-life [27]: > 3 h | half-life [28]: 1.02 h | fraction unbound [30]: 0.81 | fraction unbound [31]: 0.83 | half-life [32]: 2.1 h | AUC [33]: 1.4 µM·h | clearance [34]: 36.7 mL/min/kg | Vd [35]: 19.9 L/kg | pKi [37]: 7.60 | pKi (Histamine H4 receptor [38]): 6.73 | pKi [39]: ≤ 5.00 | inhibition (INH) (Cytochrome P450 3A4): Not Active | half-life [40]: > 2 h | Tmax [41]: 2 h | Tmax [42]: 0.5 h | Cmax [43]: 5.03 µM | Cmax [44]: 1.25 µM | Cmax [45]: 7.07 µM | AUC [46]: 3.27 µM·h
Compound: CC(C)c1cc(N2CC[C@@H](N)C2)nc(N)n1 [JNJ-39758979]
inhibition (Mus musculus [22]): Dose-dependent effect | Activity [23]: Non-toxic | INH [29]: > 10 µM | inhibition (Mus musculus [36]): Active | Activity (Salmonella typhimurium): Non-toxic
